Results as given in paper PMC6044864 (ACS Omega, 2017).

Experiments:
[1] = tested on: bacteria; conditions: cited from earlier work
[2] = tested on: Candida albicans cells; conditions: cited from earlier work
[3] = tested on: human erythrocytes; conditions: cited from earlier work
[4] = tested on: HeLa cells; conditions: cited from earlier work
[5] = tested on: Trichosporon beigelii cells; conditions: cited from earlier work
[6] = Photodegradation; assay type: physicochemical; conditions: photostability; 10 μmol·L^–1 in 60% ACN/H2O/0.09% TFA; laser 440 nm; 0 to 50 min
Method in brief: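 Test compound was irradiated in solution at room temperature with a pulsed 10 Hz laser at 440 nm for 50 min. UV/vis absorption spectra were recorded before irradiation and every 5 min. Absorbance maximum at 440 nm was plotted against time, and the change was taken as the difference between initial and final readings.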

For “TAT peptide (47-58): carboxyl-free analogue of TAT(47-57)-NH2”, the “Growth inhibition of bacteria” value [1] is given as “inhibit the growth”, the “Growth inhibition of Candida albicans cells” value [2] is given as “inhibit the growth” and the Hemolytic effect [3] is given as “without hemolytic effect”. For the same substance, the “Cell penetration and nuclear localisation” value [4] was “penetrate, and localize in the nucleus” and the “Cell penetration and nuclear localisation” value [5] was “penetrate, and localize in the nucleus”.
For 5(6)-carboxyfluorescein [FAM], the “Difference of absorbance at 440 nm in 50 min of exposure to light” value [6] was 0.022.
